Measurements from PMC12118959 (Toxicological Sciences, 2025).
Where a name gives a salt, the structure may show the parent alone.

Tests used:
3D ECTs [1] = assay: Contractility; type: cell-based, human; conditions: for MEC (minimum effective concentration), active force: serum-free, paced at 1 Hz, 15 min per concentration
Procedure, shortened: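 Tissues were built from iCell cardiomyocytes plus human ventricular cardiac fibroblasts in hydrogel on Biowire II wires. After 30 min chamber equilibration, a 30-s baseline video was recorded, then a second one 10 min after a medium-pipetting step. Test compound in DMSO was added cumulatively at 3 or 4 rising concentrations (final DMSO 0.001–0.1%), 15 min each, with a 30-s video per concentration. n=6–9 tissues, one compound per tissue.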

2D hiPSC-CMs [2] = assay: Motion-field imaging contractility; type: cell-based, human; conditions: for MEC (minimum effective concentration), maximum contraction speed: serum-containing medium, concentration for 1.08-fold increase or 0.92-fold decrease
Procedure, shortened: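 Thawed iCell hiPSC-CMs were re-plated on day 7 onto a ~3 mm fibronectin spot and cultured 5–9 days at 37°C, 5% CO2, with serum-containing medium overnight before recording. Phase-contrast video at 4x, 150 frames/s, analysed by block-matching. After sham baseline, cumulative additions from 1,000-fold DMSO stocks (final DMSO 0.1–0.4% v/v), 15 min each, 10-s videos; 4–5 wells. MEC by four-parameter log fit, 1.08/0.92-fold cutoffs.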

hERG = conditions: read-out: hERG IC50; ref Sube and Ertel 2017; cited from earlier work
3D ECTs [3] = conditions: read-out: EC50, positive inotropic effect; same 3D ECT model; ref Feric et al. 2019; cited from earlier work
aligned hiPSC-CMs = conditions: ref Satsuka et al. 2024; cited from earlier work
NaV1.5 = conditions: read-out: NaV1.5 IC50; ref Wang et al. 2010; cited from earlier work
CaV1.2 = conditions: read-out: CaV1.2 IC50; ref Ando et al. 2017; cited from earlier work
2D hiPSC-CMs [4] = conditions: ref Okai et al. 2020; cited from earlier work

| Compound | Concentration up to which no effect on active force was observed (3D ECTs [1]) | MEC (minimum effective concentration), active force (3D ECTs [1]) | MEC (minimum effective concentration), maximum contraction speed (2D hiPSC-CMs [2]) | further results |
| --- | --- | --- | --- | --- |
| CC(=O)Oc1ccccc1C(=O)O [Aspirin, acetylsalicylic acid] | 300 µM | >300 µM | >300 µM | – |
| COc1ccc(Cl)cc1C(=O)NCCc1ccc(S(=O)(=O)NC(=O)NC2CCCCC2)cc1 [Glibenclamide, glyburide] | – | >100 µM | >100 µM | – |
| C[C@H](CS)C(=O)N1CCC[C@H]1C(=O)O [Captopril, captopril] | 100 µM | >100 µM | >100 µM | – |
| Cc1ccc(N(CC2=NCCN2)c2cccc(O)c2)cc1 [Phentolamine, phentolamine hydrochloride] | 3.0 µM | – | >0.30 µM | IC50 (hERG): 0.85 µM |
| Cc1[nH]c(=O)c(C#N)cc1-c1ccncc1 [milrinone] | – | – | – | EC50 (3D ECTs [3]): 0.0016 µM; Inotropic effect in aligned hiPSC-CMs (aligned hiPSC-CMs): remained undetectable |
| CN/C(=N/CCSCc1nc[nH]c1C)NC#N [Cimetidine, cimetidine] | 100 µM | >100 µM | >100 µM | – |
| CC(C)NCC(O)COc1cccc2ccccc12 (racemic) [Propranolol, (±)-propranolol hydrochloride] | – | 3.0 µM | – | MEC (minimum effective concentration), active force (3D ECTs [1]; listed as propranolol): ~3 µM; IC50 (NaV1.5): 3 µM |
| Nc1cc(-c2ccncc2)c[nH]c1=O [Amrinone, amrinone] | – | – | >100 µM | – |
| COc1ccc(-c2nc3ccc(C4=NNC(=O)CC4C)cc3[nH]2)cc1 (stereo not shown) [Pimobendan, pimobendan] | – | – | >60 µM | – |
| CC(C)NCC(O)c1ccc(O)c(O)c1 (stereo not shown) [Isoproterenol, isoproterenol] | – | <0.00010 µM | – | MEC, positive inotropic effect (active force) (3D ECTs [1]): below 0.1 nM; MEC, positive inotropic effect (maximum contraction speed) (2D hiPSC-CMs [2]): 0.35 nM |
| CCOc1ccccc1OCCN[C@H](C)Cc1ccc(OC)c(S(N)(=O)=O)c1 [Tamsulosin, tamsulosin] | 1.0 µM | 3.0 µM | >3.0 µM | – |
| O=C(CCCN1CCC(O)(c2ccc(Cl)cc2)CC1)c1ccc(F)cc1 [Haloperidol, haloperidol] | – | 0.30 µM | >0.10 µM | Concentration at which irregular beating was induced (2D hiPSC-CMs [2]): above 0.10 µM; IC50 (CaV1.2): 1.3 µM |
| CN(C)C/C=C(/c1ccc(Br)cc1)c1cccnc1 [Zimelidine, zimelidine] | 3.0 µM | – | >0.10 µM | – |
| CC[C@H](C)C(=O)O[C@H]1C[C@H](O)C=C2C=C[C@H](C)[C@H](CC[C@@H](O)C[C@@H](O)CC(=O)O)[C@H]21 [Pravastatin, pravastatin] | 100 µM | >100 µM | >100 µM | – |
| CC(CCc1ccc(O)cc1)NCCc1ccc(O)c(O)c1 (stereo not shown) [dobutamine] | – | – | – | Inotropic effect in 2D hiPSC-CMs (previous study) (2D hiPSC-CMs [4]): positive inotropic effect |
